From publication PMC9124159 (Molecular Diversity, 2022)
Values after ≈ are worked out from the molar mass of the structure shown. Values joined by “and” are separate entries in the source; they are usually repeats but may differ in a detail not shown here. Equal entries are not always repeated. “Also recorded” adds a separate entry of the source. Where two headings read alike, the source gives them in different places.

How the values were obtained:
[1] = test system: H37Rv strain of Mtb; details: H37Rv strain of Mtb in vitro; cited from earlier work
[2] = test system: GFP reporter strain of Mtb (Mtb pMSp12: GFP); assay type: cell-based, Mycobacterium tuberculosis
[3] = test system: Vero cell line; assay: MTT cytotoxicity assay, Vero cells; assay type: cell-based; details: 48 h
Outline: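 Vero cells plated at 3.0 × 10³ cells/well, 24 h at 37 °C, 5% CO2. Then 48 h exposure to test compound at 1, 5 or 10 µM in 0.15% DMSO, triplicate technical repeats. Positive control was 0.2% Triton X-100 for 15 min. Cells PBS-rinsed, MTT 0.5 mg/ml final for 4 h, formazan dissolved in DMSO. Absorbance 560 nm against 630 nm background; survival vs untreated cells; SD, n = 3.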

[4] = MTT cytotoxicity assay, BJ-5ta cells; assay type: cell-based, Human; details: human, BJ-5ta cells (hTERT immortalized human skin fibroblasts)
Outline: (§1)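 BJ-5ta fibroblasts seeded at 1.8 × 10⁴ cells/well, 24 h at 37 °C, 5% CO2. Then exposed 48 h to test compound at 1, 5 or 10 µM in 0.15% DMSO, 3 technical repeats. Dead-cell control was 0.2% Triton X-100 for 15 min. After PBS rinses, MTT 0.5 mg/ml final for 4 h, formazan dissolved in DMSO. A560 minus A630, DMSO-blank-corrected, % of untreated cells; mean ± SD.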

[5] = test system: BJ-5ta (hTERT immortalized Human skin fibroblasts); assay: MTT cytotoxicity assay, BJ-5ta cells; assay type: cell-based; details: BJ-5ta, 48 h, MTT
Outline: as §1

Row | Compound | MIC90 [2] | further results
1 | CO[C@H]1/C=C/O[C@@]2(C)Oc3c(C)c(O)c4c(O)c(c(/C=N/N5CCN(C)CC5)c(O)c4c3C2=O)NC(=O)/C(C)=C\C=C\[C@H](C)[C@H](O)[C@@H](C)[C@@H](O)[C@@H](C)[C@H](OC(C)=O)[C@@H]1C [RF, rifampicin] |  | MIC [1]: 0.09 µM (≈ 0.0741 µg/mL)
2 | Brc1ccc(Nc2ncnc3[nH]ccc23)cc1 [Compound 10, N-(4-bromophenyl)-7H-pyrrolo[2,3-d]pyrimidin-4-amine] | 3.9 µM and 3.90 µM | 
3 | c1ccc(CCCCNc2ncnc3[nH]ccc23)cc1 [Compound 23, N-(4-phenylbutyl)-7H-pyrrolo[2,3-d]pyrimidin-4-amine] | 3.713 µM and 3.71 µM | 
4 | c1ccc(CCCNc2ncnc3[nH]ccc23)cc1 [Compound 22, N-(3-phenylpropyl)-7H-pyrrolo[2,3-d]pyrimidin-4-amine] | 14.45 µM (≈ 3.65 µg/mL) | 
5 | N-(3-morpholinopropyl)-7H-pyrrolo[2,3-d]pyrimidin-4-amine [Compound 28] | 125 µM | 
6 | c1ccc(Nc2ncnc3[nH]ccc23)cc1 [Compound 1, N-phenyl-7H-pyrrolo[2,3-d]pyrimidin-4-amine] | 62.5 µM (≈ 13.1 µg/mL) | 
7 | CC(C)OCCCNc1ncnc2[nH]ccc12 [Compound 27, N-(3-isopropoxypropyl)-7H-pyrrolo[2,3-d]pyrimidin-4-amine] | 125 µM (≈ 29.3 µg/mL) | 
8 | c1nc(Nc2ccc(N3CCOCC3)cc2)c2cc[nH]c2n1 [Compound 15, N-(4-morpholinophenyl)-7H-pyrrolo[2,3-d]pyrimidin-4-amine] | 3.906 µM and 3.90 µM | 
9 | c1ccc(Oc2ccc(Nc3ncnc4[nH]ccc34)cc2)cc1 [Compound 11, N-(4-phenoxyphenyl)-7H-pyrrolo[2,3-d]pyrimidin-4-amine] | 0.488 µM (≈ 0.148 µg/mL) | MIC90 ([2]; […], no unit printed in the conclusion): 0.488; Cytotoxicity (in words) [3]: no potential cytotoxicity risk; Cytotoxicity (in words) ([3]; listed as N-(4-phenoxy phenyl)-7H-pyrrolo[2,3-d]pyrimidin-4-amine): non-cytotoxic; Cell viability reduction ([3]; highest concentration tested (1, 5, 10 µM tested)): no cell viability reduction observed; viability at 48 h, 1 µM [4]: 115%; Cytotoxicity (in words) [5]: weakly cytotoxic; also recorded: weak cytotoxicity
10 | N-(2-methoxy-4-nitrophenyl)-7H-pyrrolo[2,3-d]pyrimidin-4-amine [Compound 14] | > 125 µM | 
11 | Fc1cccc(Nc2ncnc3[nH]ccc23)c1 [Compound 3, N-(3-fluorophenyl)-7H-pyrrolo[2,3-d]pyrimidin-4-amine] | > 125 µM | 
12 | N-(3-(trifluoromethyl)phenyl)-7,7a-dihydro-1H-pyrrolo[2,3-d]pyrimidin-4-amine [Compound 4] | 62.5 µM | 
13 | N-(3-nitrophenyl)-7H-pyrrolo[2,3-d]pyrimidin-4-amine [Compound 13] | 62.5 µM | 
14 | OCCNCCNc1ncnc2[nH]ccc12 [Compound 26, 2-((2-((7H-pyrrolo[2,3-d]pyrimidin-4-yl)amino)ethyl)amino)ethan-1-ol] | 125 µM (≈ 27.7 µg/mL) | 
